{"source": "ChEMBL document CHEMBL4130626", "about": "“α-Arylidene Diacylglycerol-Lactones (DAG-Lactones) as Selective Ras Guanine-Releasing Protein 3 (RasGRP3) Ligands” (J Med Chem, 2018)", "format_in_all_cases": "cell-based", "key": {"[1]": {"target": "Protein kinase C delta type (Homo sapiens, UniProt Q05655)", "sequence (Q05655 whole entry)": "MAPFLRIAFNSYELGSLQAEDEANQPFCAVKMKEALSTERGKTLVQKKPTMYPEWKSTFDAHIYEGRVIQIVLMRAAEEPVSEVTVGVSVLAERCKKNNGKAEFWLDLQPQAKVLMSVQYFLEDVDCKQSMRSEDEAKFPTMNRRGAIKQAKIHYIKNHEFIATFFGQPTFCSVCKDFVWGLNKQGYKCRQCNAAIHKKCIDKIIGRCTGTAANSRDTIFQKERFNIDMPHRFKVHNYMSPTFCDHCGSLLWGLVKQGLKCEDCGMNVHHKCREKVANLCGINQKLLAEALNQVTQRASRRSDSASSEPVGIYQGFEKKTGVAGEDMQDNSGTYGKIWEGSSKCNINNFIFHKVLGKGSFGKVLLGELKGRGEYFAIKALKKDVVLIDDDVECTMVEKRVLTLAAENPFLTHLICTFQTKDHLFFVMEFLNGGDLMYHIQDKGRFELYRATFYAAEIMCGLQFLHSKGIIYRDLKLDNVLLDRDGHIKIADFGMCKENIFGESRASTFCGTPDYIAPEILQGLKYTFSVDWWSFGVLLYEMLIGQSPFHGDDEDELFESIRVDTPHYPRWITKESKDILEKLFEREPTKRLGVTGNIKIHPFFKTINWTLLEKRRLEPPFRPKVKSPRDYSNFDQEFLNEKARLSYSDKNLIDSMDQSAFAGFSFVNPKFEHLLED", "experiment": "Activation of PKCdelta (unknown origin) expressed in HEK293 cells harboring GFP-tagged RasGRP3 assessed as phosphorylation at ser299 residues after 30 mins by immunoblot method", "in_short": "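Cells are GFP-RasGRP3-transfected HEK293, grown in EMEM + 10% FBS. Exposed 30 min at 37 °C, 5% CO2, to half-log concentrations up to 10 µM, 1000 nM PMA or DMSO. Lysed in RIPA with protease and phosphatase inhibitors. 50 µg protein run on 10% SDS-PAGE and blotted for phospho-PKCδ S299; anti-GFP used as loading control. Signal normalised to 1000 nM PMA. EC50 is the mean of n = 3.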"}, "[2]": {"species_on_record": "Homo sapiens", "experiment": "Selectivity ratio of EC50 for PKCdelta (unknown origin) expressed in HEK293 cells harboring GFP-tagged RasGRP3 to EC50 for GFP-tagged RasGRP3 (unknown origin) expressed in HEK293 cells", "in_short": "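One EC50 comes from PKCδ S299 phosphorylation on immunoblot, the other from Ras-GTP pulled down on Raf1-RBD. Both signals normalised to 1000 nM PMA. EC50s above 10 µM are extrapolated.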"}, "[3]": {"target": "T1, Ras guanyl-releasing protein 3 (Homo sapiens, UniProt Q8IV61)", "T1 sequence (Q8IV61 whole entry)": "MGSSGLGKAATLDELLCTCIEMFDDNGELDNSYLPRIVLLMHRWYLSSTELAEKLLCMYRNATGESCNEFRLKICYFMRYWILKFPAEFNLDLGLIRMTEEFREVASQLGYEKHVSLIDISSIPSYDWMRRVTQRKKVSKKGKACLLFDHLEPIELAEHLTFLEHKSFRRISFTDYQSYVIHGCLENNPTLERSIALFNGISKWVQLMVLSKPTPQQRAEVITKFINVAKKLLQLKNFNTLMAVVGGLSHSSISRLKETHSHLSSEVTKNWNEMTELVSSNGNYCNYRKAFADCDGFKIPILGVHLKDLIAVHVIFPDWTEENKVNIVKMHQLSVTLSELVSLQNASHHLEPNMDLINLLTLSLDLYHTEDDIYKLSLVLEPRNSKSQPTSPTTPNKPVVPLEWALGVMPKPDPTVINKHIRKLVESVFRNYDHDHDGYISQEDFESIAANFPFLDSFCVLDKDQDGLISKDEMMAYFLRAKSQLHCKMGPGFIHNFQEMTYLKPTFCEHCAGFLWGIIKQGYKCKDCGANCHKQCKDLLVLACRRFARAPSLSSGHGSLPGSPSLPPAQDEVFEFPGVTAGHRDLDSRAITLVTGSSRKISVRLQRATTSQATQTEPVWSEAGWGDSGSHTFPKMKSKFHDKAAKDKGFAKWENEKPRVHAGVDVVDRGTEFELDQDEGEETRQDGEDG", "experiment": "Activation of GFP-tagged RasGRP3 (unknown origin) expressed in HEK293 cells after 30 mins by immunoblot method", "in_short": "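HEK293 cells grown in EMEM + 10% FBS, transfected after 48 h with GFP-RasGRP3 (Lipofectamine Plus). Treated 30 min at 37 °C, 5% CO2, with half-log increasing concentrations up to 10 µM, 1000 nM PMA or DMSO. Active Ras pulled down from lysates on Raf1-RBD agarose (60 min, 4 °C), immunoblotted with anti-Pan-Ras. Band intensity normalised to 1000 nM PMA. EC50 is the mean of n = 3.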"}}, "data": [{"smiles": "CCCCCCCCCCCCCC(=O)O[C@@H]1[C@@H](C)[C@@]2(O)[C@@H](C=C(CO)C[C@]3(O)C(=O)C(C)=C[C@@H]23)[C@@H]2C(C)(C)[C@]12OC(C)=O", "note": "[PHORBOL MYRISTATE ACETATE]", "values": [{"measurement": "EC50", "setting": "[1]", "value": 290, "unit": "nM"}, {"measurement": "Ratio EC50", "setting": "[2]", "value": 3.5}, {"measurement": "EC50", "setting": "[3]", "value": 82, "unit": "nM"}]}]}
